Results on seven compounds are retold here after ChEMBL document CHEMBL3244124, “Synthesis of 2-substituted primaquine analogues as potential antimalarials” (J Med Chem, 1978).

As usually defined, the inhibition in vivo is the drop in the measured response relative to a control, in per cent.

The source made the active and inactive calls. The rule behind the calls is not given here.

In series [1] the test system is Schistosoma mansoni. In words: Antiparasitic activity against Schistosoma mansoni infected in mouse assessed as survival up to 49 days at 1280 mg/kg, sc administered through peanut oil on day 2 post infection. Also noted: dose 1280 mg/kg. The class given is functional, organism-based.
Series [2] has as its system Leishmania donovani. In words: Potency index, ratio of glucantime to compound for antileishmanial activity against Leishmania donovani infected in hamster assessed as 90% suppression of parasitemia at 13 to 208 mg/kg/day, im bid administered 4 days measured for 8 days. The class given is functional. The following applies: route intramuscular. An outline of the steps: (§1)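 Hamsters infected with Leishmania donovani were assessed in an 8-day test. Seven animals per drug level received 208, 52 or 13 mg/kg/day. Percent suppression of parasites was calculated against infected, untreated controls (seven to ten animals). Glucantime index G = SD90 of Glucantime / SD90 of the new drug, where SD90 is the dose giving 90% parasite suppression.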

The subject of series [3] is Plasmodium berghei. In words: Antimalarial activity against blood stage of Plasmodium berghei infected in mouse assessed as increase in mean survival time at 80 mg/kg, sc. The class given is functional. Conditions: route subcutaneous.
Series [4] relates to Mus musculus. In words: Toxicity in mouse infected with blood stage of Plasmodium berghei assessed as mortality at 320 mg/kg, sc measured on day 2. Conditions: in vivo. Also on record: dose 320 mg/kg, route subcutaneous. It is filed as organism-based. An outline of the steps:
(§2)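 P. berghei-infected mice, five per group, after subcutaneous dosing. Deaths occurring 2 to 5 days after drug administration are scored as drug toxicity rather than infection.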

Series [5] concerns Mus musculus. In words: Toxicity in mouse infected with blood stage of Plasmodium berghei assessed as mortality at 640 mg/kg, sc measured on day 3. It is filed as organism-based. Also noted: dose 640 mg/kg, route subcutaneous. Conditions: in vivo. An outline of the steps: as §2
Series [6] has as its system Leishmania donovani. Description: Potency index, ratio of glucantime to compound for antileishmanial activity against Leishmania donovani infected in hamster assessed as 90% suppression of parasitemia at 208 mg/kg/day, im bid administered 4 days measured for 8 days. It is filed as functional. The following applies: route intramuscular. An outline of the steps: as §1

Series [7] relates to Mus musculus. In words: Toxicity in mouse infected with blood stage of Plasmodium berghei assessed as mortality at 160 mg/kg, sc measured on day 2. The following applies: in vivo. Also on record: route subcutaneous, dose 160 mg/kg. It is filed as organism-based. The method, boiled down: as §2
The subject of series [8] is Trypanosoma brucei rhodesiense. Description: Antitrypanosomal activity against blood stage of Trypanosoma rhodesiense infected in mouse. The class given is functional, organism-based.
Series [9] concerns Plasmodium cynomolgi. In words: Antimalarial activity against sporozoite stage of Plasmodium cynomolgi infected in rhesus monkey assessed as radical curative activity measured for 90 days. The class given is functional, organism-based.
Series [10] relates to Plasmodium berghei. Description: Antimalarial activity against blood stage of Plasmodium berghei infected in mouse assessed as increase in mean survival time at 640 mg/kg, sc. It is filed as functional. The following applies: route subcutaneous.
Series [11] has as its system Plasmodium berghei. In words: Antimalarial activity against blood stage of Plasmodium berghei infected in mouse assessed as increase in mean survival time at 320 mg/kg, sc. The following applies: route subcutaneous. The class given is functional.
Series [12] deals with Plasmodium berghei. Description: Antimalarial activity against blood stage of Plasmodium berghei infected in mouse assessed as increase in mean survival time at 160 mg/kg, sc. It is filed as functional. Conditions: route subcutaneous.
Series [13] deals with Mus musculus. In words: Toxicity in mouse infected with blood stage of Plasmodium berghei assessed as mortality at 640 mg/kg, sc measured on day 5. It is filed as organism-based. Also on record: dose 640 mg/kg, route subcutaneous. The following applies: in vivo. The method, boiled down:
as §2

Series [14] concerns Mus musculus. Description: Toxicity in mouse infected with blood stage of Plasmodium berghei assessed as mortality at 320 mg/kg, sc measured on day 5. Also noted: dose 320 mg/kg, route subcutaneous. The following applies: in vivo. The class given is organism-based. The method, boiled down: as §2
The subject of series [15] is Mus musculus. In words: Toxicity in mouse infected with blood stage of Plasmodium berghei assessed as mortality at 640 mg/kg, sc measured on day 2. The following applies: in vivo. It is filed as organism-based. Also on record: dose 640 mg/kg, route subcutaneous. An outline of the steps:
as §2

In series [16] the test system is Mus musculus. Description: Toxicity in mouse infected with blood stage of Plasmodium berghei assessed as mortality at 160 mg/kg, sc measured on day 1. Conditions: in vivo. Also noted: dose 160 mg/kg, route subcutaneous. It is filed as organism-based.
The test system of series [17] is Leishmania donovani. In words: Potency index, ratio of glucantime to compound for antileishmanial activity against Leishmania donovani infected in hamster assessed as 90% suppression of parasitemia at 13 mg/kg/day, im bid administered 4 days measured for 8 days. The class given is functional. Conditions: route intramuscular. The method, boiled down:
as §1

Series [18] has as its system Leishmania donovani. In words: Antileishmanial activity against Leishmania donovani infected in hamster assessed as inhibition of parasitemia at 52 mg/kg/day, im bid administered for 4 days relative to control. Conditions: 96 h, route intramuscular. It is filed as functional. An outline of the steps: as §1
The test system of series [19] is Mus musculus. Description: Toxicity in mouse infected with blood stage of Plasmodium berghei assessed as mortality at 80 to 640 mg/kg, sc measured for 5 days. The class given is organism-based. Also on record: dose 80-640 mg/kg, route subcutaneous. The following applies: in vivo, 120 h. The method, boiled down: as §2
Series [20] relates to Leishmania donovani. In words: Potency index, ratio of glucantime to compound for antileishmanial activity against Leishmania donovani infected in hamster assessed as 90% suppression of parasitemia at 3.25 mg/kg/day, im bid administered 4 days measured for 8 days. The class given is functional. The following applies: route intramuscular.

As for `COc1cc(NC(C)CCCN)c2nc(N)ccc2c1.O=C(O)/C=C\C(=O)O` (stereo unspecified), the result in series [1] was inactive. Besides, the Ratio in series [2] is recorded as 0.
Regarding `COc1cc(NC(C)CCCN)c2nc(Cl)ccc2c1.O=C(O)/C=C\C(=O)O` (stereo unspecified), the Survival in series [3] stood at 1.2 days; in series [10], 5.5 days; in series [11] it was 4 days; in series [12], 3 days. Also, the Activity result in series [4], in series [5] and in series [7] was “Toxic” in each case. In addition, the Ratio in series [6] is 0.3. Besides, the result in series [8] and in series [9] was inactive.
Consider `COc1cc(NC(C)CCCN)c2ncccc2c1` (stereo unspecified) [PRIMAQUINE], for which the Survival stood at 9.4 days in series [3] and 10.8 days in series [12]. In addition, the Activity entry in series [7], in [13] and in series [14] was “Toxic” in each case. Besides, the Ratio in series [2] is reported as 0.96.
As for `C=Cc1ccc2cc(OC)cc(NC(C)CCCN)c2n1.O=C(O)/C=C/C(=O)O` (stereo unspecified), the Survival in series [3] came out at 2.9 days; in [10], 7.9 days; in series [11] it was 5.3 days; in series [12] it was 3.3 days. For the same compound, the Activity entry in series [4], in series [15] and in series [7] was “Toxic” throughout.
Regarding `COc1cc(NC(C)CCCN)c2nc(OC)ccc2c1.O=C(O)/C=C\C(=O)O` (stereo unspecified), the Survival in series [3] was found to be 6.1 days; in series [12], 7.9 days. The Activity entry in series [16], in series [13] and in [14] was “Toxic” throughout. For the same compound, the outcome in [9] was inactive. Besides, the Ratio in series [17] is 2.4.
For `COc1cc(NC(C)CCCN)c2nc(N(C)C)ccc2c1.O=C(O)/C=C/C(=O)O` (stereo unspecified), the Survival in series [3] was 4.9 days; in [12], 5.2 days. The Activity result in series [16], in series [13] and in series [14] was “Toxic” throughout. Besides, in [18], the inhibition in vivo at 52 mg/kg/day came to 99%.
On to `CCc1ccc2cc(OC)cc(NC(C)CCCN)c2n1.O=C(O)/C=C\C(=O)O` (stereo unspecified), for which the Activity entry in series [19] is given as “Non-toxic”. Further, the Survival in [3] turned out to be 6.7 days; in [10] it was 13.9 days; in [11], 9.9 days; in [12], 8.3 days. Moreover, the Ratio in series [20] turned out to be 10. Besides, the result in series [1] and in [9] was inactive.
